Assay results gathered from unrelated publications.
In brackets after ≈: the same amount, converted by molar mass.

CCOC(=O)C=c1[nH]c(=O)c(=Cc2cn(-c3ccccc3)nc2-c2ccc(C)cc2)s1  inhibition zone (Klebsiella pneumoniae; microbial growth, well diffusion; 100000 µg/mL): 13 mm
O=C1NC(=S)S/C1=C\c1c2ccccc2c(-c2ccc(N(c3ccccc3)c3ccccc3)cc2)c2ccccc12  MIC (Streptococcus pneumoniae; microbial growth, broth dilution; ATCC49619): > 1000 µg/mL
Oc1cccc2[nH]ccc12  EC90 (Cryptosporidium parvum; parasite growth; HCT-8; 24 h, intracellular): 2.77 mM
O=S(=O)(Oc1cccc2cccnc12)c1cccs1  IC50 (Klebsiella pneumoniae; microbial growth, broth dilution; ATCC700603): 443 µg/mL (≈ 1520 µM)
O=C(O)CN1C(=O)/C(=C/c2ccc(-c3ccc(N(c4ccccc4)c4ccccc4)cc3)c3ccccc23)SC1=S  MIC (Streptococcus pneumoniae; microbial growth, broth dilution; ATCC49619): 1000 µg/mL (≈ 1750 µM)
c1ccc(-n2cc(COc3cccc4cccnc34)nn2)cc1  IC50 (Klebsiella pneumoniae; microbial growth, broth dilution; ATCC700603): 401 µg/mL (≈ 1330 µM)
CCOC(=O)c1c(N)csc1-c1cn(-c2ccccc2)nc1-c1ccc(C)cc1  MBC (Klebsiella pneumoniae; microbial killing, broth dilution): 0.25 µg/mL (≈ 0.62 µM)
O=c1cc[nH]c(=O)[nH]1  activity vs control (Cryptosporidium parvum; parasite growth, imaging; HCT-8; 1 mM, 24 h, intracellular): 101%
NS(=O)(=O)c1ccc(-n2cc(COc3cccc4cccnc34)nn2)cc1  IC50 (Klebsiella pneumoniae; microbial growth, broth dilution; ATCC700603): 866 µg/mL (≈ 2270 µM)
